Compound activity from PubChem BioAssay.
Rows were chosen to be rich in hits. Some 1.9% of all compounds tested hit in one or more screens of this group.
LMPTP block: blocks human LMPTP phosphatase. recombinant LMPTP-A, OMFP fluorogenic substrate, fluorescence intensity. inhibition, % at 20 µM. hit rate 0.22% among 360,000;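 active = compounds that cut the enzyme signal by at least half of the control window in the single-dose screen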
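test system = LMPTP-A | amount = 0.625 nM LMPTP-A final | reagent = fluorogenic phosphatase substrate OMFP at 400 µM final | incubation = 50 min at room temperature | benchmarks = no-enzyme low control, uninhibited high control | medium = Bis-Tris pH 6.0, DTT, detergent | signal = fluorescence intensity of OMFP turnover product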
SUMO1 PPI mod: alters human SUMO1 binding to SIM partners. P63165. SUMO1 binding to a labelled peptide, TR-FRET, 1 h. inhibition, % at 20 µM. hit rate 0.33% among 360,000. AID 602429; in the data active = inhibition above about 37%
STEP block: blocks human striatal-enriched tyrosine phosphatase. inhibition, % at 20 µM. recombinant STEP, OMFP fluorogenic substrate, fluorescence. AID 588621. P54829. hit rate 0.25% among 360,000;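 active = inhibition at 20 µM, scaled per plate between control wells, above about 37%, limit read from the data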
Target sequence (P54829 whole entry, looked up): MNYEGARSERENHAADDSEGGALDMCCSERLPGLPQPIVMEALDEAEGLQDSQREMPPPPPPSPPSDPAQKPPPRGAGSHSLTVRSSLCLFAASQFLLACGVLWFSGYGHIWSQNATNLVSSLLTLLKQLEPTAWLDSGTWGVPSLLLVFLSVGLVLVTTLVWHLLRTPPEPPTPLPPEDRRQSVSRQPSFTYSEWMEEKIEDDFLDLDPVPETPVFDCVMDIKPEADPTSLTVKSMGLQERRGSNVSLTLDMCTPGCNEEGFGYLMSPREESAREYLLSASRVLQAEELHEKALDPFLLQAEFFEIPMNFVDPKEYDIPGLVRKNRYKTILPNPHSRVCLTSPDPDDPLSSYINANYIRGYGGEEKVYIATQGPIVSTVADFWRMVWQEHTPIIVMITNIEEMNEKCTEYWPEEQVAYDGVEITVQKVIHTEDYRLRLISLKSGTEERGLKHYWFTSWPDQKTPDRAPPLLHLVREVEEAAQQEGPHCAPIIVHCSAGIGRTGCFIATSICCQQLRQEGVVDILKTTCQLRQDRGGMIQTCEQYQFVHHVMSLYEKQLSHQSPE
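Assay system: isolated STEP enzyme. Buffer or medium: pH 6.0 Bis-Tris with DTT and Tween 20. Also added: fluorogenic phosphatase substrate OMFP at 25 µM final. Dosing: 20 µM, 1% DMSO. Timing: 20 min reaction, room temperature, in the dark. Measured by: fluorescence intensity, excitation 480 nm, emission 540 nm. Evaluation: normalized % inhibition.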
UBC9 SUMO inh: SUMOylation inhibition; AID 2006; P63279; hit rate 0.36% among 290,000; HTRF SUMOylation assay, SAE1/SAE2 + UBC9, in vitro; inhibition, % at 35 µM; in the data active = inhibition above about 50%, passing the limit was not always enough
DNMT1 block: DNMT1 (human) enzyme inhibition; P26358; DNMT1 molecular beacon, Hinp1I cleavage, fluorescence; inhibition (reported as % activation of signal), % at 10 µM; hit rate 0.83% among 360,000; AID 588458; in the data active = inhibition above about 50%
Scp1 inh: inhibitors of human Scp-1 phosphatase; inhibition, % at 20 µM; Q9GZU7; hit rate 0.88% among 340,000; Recombinant Scp1, phosphopeptide, malachite green phosphate absorbance; AID 493091;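 active = inhibition above about 50% at 20 µM, limit read from the data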
Target sequence (Q9GZU7 76-261 limits assumed): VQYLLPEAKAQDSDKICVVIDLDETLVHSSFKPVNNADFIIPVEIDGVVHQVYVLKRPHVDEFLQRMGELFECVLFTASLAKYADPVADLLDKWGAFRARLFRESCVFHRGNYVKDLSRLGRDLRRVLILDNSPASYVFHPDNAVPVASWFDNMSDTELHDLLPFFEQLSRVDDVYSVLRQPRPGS
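Assay system: SCP-1 catalytic fragment, aa 76-261 | Buffer or medium: Tris acetate buffer pH 5.5 with MgCl2 and Tween-20 | Compound: One concentration, 20 µM, with 1.0% DMSO | Also added: Phospho 17-mer peptide substrate | Signal: Absorbance at 630 nm | Incubation: 45 min enzyme reaction at room temperature | Measure: % inhibition of SCP-1 phosphate liberation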
Scp-1 conf: Scp-1 (human) inhibition, single-dose confirmed; recombinant SCP-1 catalytic domain, phosphate release, malachite green absorbance; inhibition, % at 20 µM; shares compounds with Scp1 inh; hit rate 61% among 2,500
Scp-1 MG ctr: interferes with malachite green readout, flagging false Scp-1 hits; shares compounds with Scp1 inh; Colorimetric interference counterscreen, malachite green absorbance 630 nm; apparent inhibition (interference), % at 20 µM; 2,500 tested, under 10 active;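 note: compounds added after enzyme reaction finished so only phosphate colour detection is probed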
Scp1 DSF: binds human Scp-1, shifting its melting temperature; Recombinant SCP1, Sypro Orange thermal shift Tm; shares compounds with Scp1 inh; hit rate 25% among 1,500; thermal shift relative to vanadate control, % at 40 µM; AID 540329;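 active = substances whose mean melting-temperature shift, as a percentage of the reference inhibitor's shift, reaches about 5.3%, limit read from the data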
Of the large screens only hits and unclear results are named; the others gave an inactive call (follow-up assays come after a bar, where shown).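 Rule for the calls, unless noted: active = inhibition of at least 30% at 20 µM; inactive = the rest.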

CC(=O)Nc1nnc(SCC(=O)Nc2ccc(N3CCOCC3)c(Cl)c2)s1	Scp1 inh 63 | Scp-1 conf inactive | Scp-1 MG ctr inactive
Cc1cc(Cl)c2oc(C(=O)N3CCCCC3CCN3CCCC3=O)c(C)c2c1 (stereo not drawn)	none
Cn1c(O)c(C2=c3ccccc3=NC2=O)[nH]c1=S	none
CCn1c(SCC(=O)Nc2ncc(C(F)(F)F)cc2Cl)nnc1-c1ccccc1	none
C=CCOc1ccc(/C=C\c2nc(O)c([N+](=O)[O-])c(=O)[nH]2)cc1OC	Scp1 inh 62.0 | Scp-1 conf 58.8 | Scp-1 MG ctr inactive | Scp1 DSF inactive
CCOC(=O)c1cnc2c(C)c(-c3ccccc3)[nH]n2c1=O	Scp1 inh 69.4 | Scp-1 conf inactive | Scp-1 MG ctr inactive
COc1cc2ccccc2cc1C(=O)NC(=S)Nc1ccc(C(=O)O)cc1	Scp1 inh 61 | Scp-1 conf 52 | Scp-1 MG ctr inactive | Scp1 DSF inactive
COc1cc(/C=N/NC(=O)c2nnn(-c3nonc3N)c2C(C)C)ccc1OCc1ccccc1	none
Cc1ccsc1C(=O)N(C)C1CCS(=O)(=O)C1 (stereo not drawn)	none (no result: UBC9 SUMO inh)
O=C1CCCN1CCCNS(=O)(=O)c1ccccc1	none
O=C(COc1ccc([N+](=O)[O-])cc1)Nc1ccc(C(=O)Nc2ccccc2C(=O)O)cc1	Scp1 inh 65 | Scp-1 conf 77 | Scp-1 MG ctr inactive | Scp1 DSF 7.5
C=CCOc1ccc(/C=C\c2nc(O)c([N+](=O)[O-])c(=O)[nH]2)cc1OCC	Scp1 inh 98.7 | Scp-1 conf 44.9 | Scp-1 MG ctr inactive | Scp1 DSF inactive
O=[N+]([O-])c1ccc(C(O)C[n+]2ccccc2)cc1 (stereo not drawn)	Scp1 inh 96.4 | Scp-1 conf inactive | Scp-1 MG ctr inactive
CCOc1ccccc1NC(=O)Nc1cc(S(=O)(=O)N(C)C)ccc1C	Scp1 inh 73 | Scp-1 conf inactive | Scp-1 MG ctr inactive
O=C(Nc1ccc2c(c1)C(=O)c1ccccc1-2)c1ccccc1	none (no result: UBC9 SUMO inh)
CC(C)=CCN1CCN(Cc2c[nH]c3ccccc23)CC1CCO (stereo not drawn)	none
CC[n+]1ccccc1/C=C/Nc1ccccc1	none
CCc1noc(C)c1C(=O)Nc1cc(C(F)(F)F)ccc1-n1cncn1	Scp1 inh 65.5 (no result: UBC9 SUMO inh) | Scp-1 conf inactive | Scp-1 MG ctr inactive
Cc1cc(Cl)ccc1NC(=O)CCC(=O)N/N=C/c1cc([N+](=O)[O-])ccc1O	Scp1 inh 54.6 | Scp-1 conf 66.0 | Scp-1 MG ctr inactive | Scp1 DSF inactive
Cn1c(SCC(=O)Nc2ncc(C(F)(F)F)cc2Cl)nnc1-c1ccc(Cl)cc1	Scp1 inh 62 | Scp-1 conf inactive | Scp-1 MG ctr inactive
COc1cc(O)c2c(c1)OC(c1ccc(O)cc1)CC2=O (stereo not drawn)	none
COc1cc(/C=C/c2[nH]c(=O)[nH]c(=O)c2[N+](=O)[O-])ccc1OCCC(C)C	Scp1 inh 62.6 | Scp-1 conf 71.2 | Scp-1 MG ctr inactive | Scp1 DSF inactive
COc1cccc2cc(C(=O)Nc3ccc(F)cc3)c(=Nc3ccc(C(=O)O)cc3)oc12	Scp1 inh 102 | Scp-1 conf inactive | Scp-1 MG ctr inactive
COc1ccccc1N(CC(=O)Nc1cc(S(=O)(=O)N(C)C)ccc1C)S(=O)(=O)c1cccs1	none (no result: UBC9 SUMO inh)
CCOC(=O)c1c2c3c(cccc3n(C)c1=O)C(=O)c1ccccc1-2	none
COc1cccc(C(NC(C)=O)c2nc(-c3cccc(C#N)c3)cs2)c1 (stereo not drawn)	none (no result: UBC9 SUMO inh, Scp1 inh)
Cc1ccc2occ(/C=N/NC(=O)c3ccncc3)c(=O)c2c1	none
COc1cc(CC2COC(c3ccc(O)c(OC)c3)C2COC(C)=O)ccc1O (stereo not drawn)	DNMT1 block 63.2, Scp1 inh 85.3 | Scp-1 conf 61.1 | Scp-1 MG ctr inactive | Scp1 DSF inactive
C[C@H](CO)N1C[C@H](C)[C@@H](CN(C)C(=O)NC2CCCCC2)Oc2ccc(NS(=O)(=O)c3cccs3)cc2C1=O	Scp1 inh 56 (no result: UBC9 SUMO inh) | Scp-1 conf inactive | Scp-1 MG ctr inactive
O=C(CCCc1nc(-c2ccccc2)no1)NCc1cccnc1	Scp1 inh 70.3 | Scp-1 conf inactive | Scp-1 MG ctr inactive
O=C(N/N=C/c1ccco1)c1cccc(N2Cc3ccccc3C2)c1	DNMT1 block 80, Scp1 inh 79 | Scp-1 conf 46 | Scp-1 MG ctr inactive | Scp1 DSF 11
Cc1ccc(NC(=O)CNC(=O)CN2C(=O)c3ccccc3C2=O)cc1	none (no result: UBC9 SUMO inh, Scp1 inh)
COc1ccccc1-n1cnc2c(c1=O)c1nc3ccccc3nc1n2-c1ccc(C)c(C)c1	Scp1 inh 96 (no result: UBC9 SUMO inh) | Scp-1 conf 67 | Scp-1 MG ctr inactive | Scp1 DSF inactive
COc1ccc(CCN2CC(C(=O)OC(C)C(=O)Nc3cccc(Cl)c3)CC2=O)cc1OC (stereo not drawn)	none (no result: UBC9 SUMO inh) | Scp-1 conf inactive | Scp-1 MG ctr inactive
Cc1ccc(C(=O)CSC2=C(C#N)C(c3ccco3)CC(=O)N2)c(C)c1 (stereo not drawn)	DNMT1 block 64.3, Scp1 inh 60.6 | Scp-1 conf 55.6 | Scp-1 MG ctr inactive | Scp1 DSF inactive
CCOC(=O)Cc1csc(SCn2nnc3ccccc3c2=O)n1	none
O=C1NC(c2ccccc2)=C(c2ccc3ccccc3n2)C(c2ccccc2)N1 (stereo not drawn)	Scp1 inh 58.9 | Scp-1 conf inactive | Scp-1 MG ctr inactive
COc1ccc([C@@H]2CC(=O)c3c(O)cc(O[C@@H]4O[C@H](CO[C@@H]5O[C@@H](C)[C@H](O)[C@@H](O)[C@H]5O)[C@@H](O)[C@H](O)[C@H]4O)cc3O2)cc1O	Scp1 inh 62 | Scp-1 conf 39 | Scp-1 MG ctr inactive | Scp1 DSF inactive
CCOc1ccccc1NC(=O)CCc1nnc2ccc(N3CCC4(CC3)OCCO4)nn12	none
O=C(Nc1ccc(-c2ccccc2)cc1)c1ccco1	Scp1 inh 59 | Scp-1 conf inactive | Scp-1 MG ctr inactive
O=C(CSc1ccc(Cl)cc1)N1CCN(c2ccc([N+](=O)[O-])cc2Cl)CC1	none
O=C(CSc1nc2ccccc2c(=O)n1-c1ccccc1)N1CCCc2ccccc21	none
